Laboratory results reported in ChEMBL document CHEMBL5634186, “Structure-Activity Relationship Study of Biselyngbyolide B Reveals Mitochondrial Fission-Induced Cytotoxicity in Cancer” (ACS Med Chem Lett, 2024).
Active and inactive are the calls of the source. The rule behind the calls is not given here.

Assays:
[1] = test system: HCT-116; test: Anticancer activity against human HCT-116 cells assessed as inhibition of cell viability incubated for 16 hrs by MTT assay; assay type: functional, cell-based; conditions: HCT-116, 16 h
[2] = Cytotoxicity against HEK293 cells assessed as reduction in cell viability incubated for 16 hrs by MTT assay; assay type: toxicity, cell-based; conditions: human
[3] = test system: HCT-116; test: Induction of mitochondrial membrane potential loss in human HCT-116 cells at 1 uM preincubated for 16 hrs followed by Mdivi1 addition and measured after 8 hrs by MitoTracker Deep Red staining based confocal microscopy analysis; assay type: functional, cell-based
Procedure, shortened: (§1)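 HCT116 cells treated 1 μM for 16 h; DRP1 inhibited with 25 μM Mdivi-1 for 8 h. Staining 30 min with CellROX Red FM, MitoTracker Deep Red FM and LIVE/DEAD reagents; confocal imaging; mean fluorescence intensity from five fields.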

[4] = test system: HCT-116; test: Induction of ROS generation in human HCT-116 cells incubated for 16 hrs by CellROX Red staining based confocal microscope analysis; assay type: functional, cell-based; conditions: dose 0.5-1 µM
Procedure, shortened: (§2)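 HCT116 cells treated 16 h with compound (0.5 or 1 μM where dosed); stained 30 min with MitoTracker Deep Red FM (membrane potential) or CellROX Red FM (ROS); confocal imaging; mean fluorescence intensity quantified from five fields.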

[5] = test system: HCT-116; test: Induction of mitochondrial fusion in human HCT-116 cells assessed as change in Mitofusin level at 0.5 to 1 uM incubated for 8 to 24 hrs by immunoblotting analysis; assay type: functional, cell-based; conditions: dose 0.5-1 µM, time 8-24 hrs
Procedure, shortened: (§3)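 Immunoblot in HCT116 cells: p-DRP1 S616, p-DRP1 S637, DRP1, Mitofusin1, Mitofusin2 and MFF over time (0, 8, 16, 24 h); p-DRP1 S616, S637, DRP1, Mitofusin1 and OPA at 0.5 and 1 μM. β-Actin loading control.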

[6] = test system: HCT-116; test: Induction of mitochondrial fission in human HCT-116 cells assessed as decrease in DRP1 phosphorylation at S637 at 1 uM preincubated with NAC for 1 hr followed by compound addition and measured after 16 hrs by immunoblotting analysis; assay type: functional, cell-based
Procedure, shortened: (§4)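 Immunoblot of p-DRP1 S616 and p-DRP1 S637 in HCT116 cells pretreated 1 h with or without 5 mM NAC, then 1 μM compound 16 h.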

[7] = test system: HCT-116; test: Induction of mitochondrial fusion in human HCT-116 cells assessed as change in OPA1 level at 0.5 to 1 uM incubated for 8 to 24 hrs by immunoblotting analysis; assay type: functional, cell-based; conditions: dose 0.5-1 µM, time 8-24 hrs; procedure, shortened: as §3
[8] = test system: HCT-116; test: Induction of apoptosis in human HCT-116 cells assessed as decrease in cleavage of PARP at 1 uM preincubated for 16 hrs followed by Mdivi1 addition and measured after 8 hrs by immunoblotting analysis; assay type: functional, cell-based
Procedure, shortened: (§5)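 HCT116 cells treated 1 μM for 16 h, post-treated with 25 μM Mdivi-1 for 8 h; immunoblot for cleaved caspase 3 and PARP1, β-actin loading control.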

[9] = test system: HCT-116; test: Induction of apoptosis in human HCT-116 cells assessed as decrease in cleavage of PARP at 1 uM pretreated with NAC for 1 hr followed by compound addition and measured after 16 hrs by immunoblotting analysis; assay type: functional, cell-based
Procedure, shortened: (§6)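 HCT116 cells pretreated 1 h with 5 mM NAC, then 1 μM compound 16 h; immunoblot for cleaved caspase 3 and PARP1, β-actin loading control.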

[10] = test system: HCT-116; test: Induction of ROS generation in mitochondria of human HCT-116 cells transfected with mito-GFP at 1 uM incubated for 16 hrs by CellROX Red staining based confocal microscope analysis; assay type: functional, cell-based
Procedure, shortened: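 HCT116 cells transfected with CellLight Mitochondria-GFP, treated 1 μM for 16 h, stained with CellROX Red FM 30 min; confocal imaging; colocalization of GFP and CellROX Red intensities quantified.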

[11] = test system: HCT-116; test: Induction of mitochondrial fission in human HCT-116 cells assessed as decrease in DRP1 phosphorylation at S637 after 8 to 24 hrs by immunoblotting analysis; assay type: functional, cell-based; conditions: dose 0.5-1 µM, time 8-24 hrs; procedure, shortened: as §3
[12] = test system: HCT-116; test: Induction of apoptosis in human HCT-116 cells assessed as number of dead cells at 1 uM preincubated with selonsertib for 1 hr followed by compound addition and measured after 16 hrs by Calcein-AM/EthD-1 staining based confocal microscope analysis; assay type: functional, cell-based
[13] = test system: HCT-116; test: Induction of mitochondrial fission in human HCT-116 cells assessed as increase in DRP1 phosphorylation at S616 at 0.5 to 1 uM by immunoblotting analysis; assay type: functional, cell-based; conditions: dose 0.5-1 µM, time 8-24 hrs, TDE = time-dependent effect; procedure, shortened: as §3
[14] = test system: HCT-116; test: Induction of apoptosis in human HCT-116 cells assessed as number of dead cells at 1 uM preincubated for 16 hrs followed by Mdivi1 addition and measured after 8 hrs by Calcein-AM/EthD-1 staining based confocal microscope analysis; assay type: functional, cell-based; procedure, shortened: as §1
[15] = test system: HCT-116; test: Induction of mitochondrial fission in human HCT-116 cells assessed as increase in DRP1 phosphorylation at S616 after 8 to 24 hrs by immunoblotting analysis; assay type: functional, cell-based; conditions: dose 0.5-1 µM, time 8-24 hrs; procedure, shortened: as §3
[16] = test system: HCT-116; test: Induction of apoptosis in human HCT-116 cells assessed as decrease in cleavage of caspase 3 at 1 uM pretreated with NAC for 1 hr followed by compound addition and measured after 16 hrs by immunoblotting analysis; assay type: functional, cell-based; procedure, shortened: as §6
[17] = test system: HCT-116; test: Induction of apoptosis in human HCT-116 cells assessed as increase in JNK1 phosphorylation at 1 uM preincubated with selonsertib for 1 hr followed by compound addition and measured after 16 hrs by immunoblotting analysis; assay type: functional, cell-based
Procedure, shortened: (§7)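 Immunoblot of p-JNK, p-p38 and p38 in HCT116 cells pretreated 1 h with or without 50 μM selonsertib before compound treatment; β-actin loading control.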

[18] = test system: HCT-116; test: Induction of ROS generation in mitochondria of human HCT-116 cells assessed as number of dead cells at 1 uM preincubated with MitoTEMPO for 1 hr followed by compound addition and measured after 16 hrs by Calcein-AM/EthD-1 staining based confocal microscope analysis; assay type: functional, cell-based
Procedure, shortened: (§8)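 HCT116 cells pretreated 1 h with 10 μM MitoTEMPO, then compound 1 μM for 16 h. Mitochondrial superoxide by MitoSOX Red confocal imaging, intensity quantified; cytotoxicity by LIVE/DEAD kit (Calcein-AM live, EthD-1 dead), percentage dead cells quantified.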

[19] = test system: HCT-116; test: Induction of mitochondrial fusion in human HCT-116 cells assessed as change in MFF level at 0.5 to 1 uM incubated for 8 to 24 hrs by immunoblotting analysis; assay type: functional, cell-based; conditions: dose 0.5-1 µM, time 8-24 hrs; procedure, shortened: as §3
[20] = test system: HCT-116; test: Induction of ROS generation in human HCT-116 cells at 1 uM preincubated for 16 hrs followed by Mdivi1 addition for 8 hrs by CellROX Red staining based confocal microscopy analysis; assay type: functional, cell-based
[21] = test system: HCT-116; test: Induction of ROS production in human HCT-116 cells assessed as altered mitochondrial architecture at 1 uM pretreated with NAC for 1 hr followed by compound addition and measured after 16 hrs by MitoTracker Deep Red staining based confocal microscopy analysis; assay type: functional, cell-based
Procedure, shortened: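 HCT116 cells pretreated 1 h with or without 5 mM NAC, then 1 μM compound 16 h; MitoTracker Deep Red FM staining 30 min; confocal imaging of mitochondrial morphology with quantification.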

[22] = test system: HCT-116; test: Induction of mitochondrial fission in human HCT-116 cells assessed as appearance of mitochondrial puncta at 1 uM incubated for 14 hrs by Mitotracker Red staining based time-lapse microscopy analysis; assay type: functional, cell-based
Procedure, shortened: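 Time-lapse microscopy with MitoTracker Red over 14 h of treatment in HCT116 cells; size of mitochondrial puncta measured as fission read-out.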

[23] = test system: HCT-116; test: Induction of apoptosis in human HCT-116 cells assessed as increase in JNK phosphorylation at 1 uM incubated for 16 hrs by immunoblotting analysis; assay type: functional, cell-based
Procedure, shortened: (§9)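 Immunoblot of p-JNK, JNK, p-p38 and p38 in HCT116 cells after 1 μM compound for 16 h; β-actin loading control.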

[24] = test system: HCT-116; test: Induction of apoptosis in human HCT-116 cells assessed as increase in p-38 phosphorylation at 1 uM incubated for 16 hrs by immunoblotting analysis; assay type: functional, cell-based; procedure, shortened: as §9
[25] = test system: HCT-116; test: Induction of apoptosis in human HCT-116 cells assessed as decrease in cleavage of caspase 3 at 1 uM preincubated for 16 hrs followed by Mdivi1 addition and measured after 8 hrs by immunoblotting analysis; assay type: functional, cell-based; procedure, shortened: as §5
[26] = test system: HCT-116; test: Induction of apoptosis in human HCT-116 cells assessed as increase in p-38 phosphorylation at 1 uM preincubated with selonsertib for 1 hr followed by compound addition and measured after 16 hrs by immunoblotting analysis; assay type: functional, cell-based; procedure, shortened: as §7
[27] = test system: HCT-116; test: Induction of ROS production in human HCT-116 cells assessed as deterioration of mitochondrial length and area at 1 uM incubated for 16 hrs in presence of CellLight Mitochondria-GFP by confocal microscopy analysis; assay type: functional, cell-based
Procedure, shortened: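 HCT116 cells transfected with CellLight Mitochondria-GFP, treated 1 μM for 16 h; confocal images quantified for mitochondrial length and area.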

[28] = test system: HCT-116; test: Induction of mitochondrial membrane potential loss in human HCT-116 cells incubated for 16 hrs by mitotracker red staining based confocal microscope analysis; assay type: functional, cell-based; conditions: dose 0.5-1 µM; procedure, shortened: as §2
[29] = test system: HCT-116; test: Induction of ROS generation in mitochondria of human HCT-116 cells at 1 uM preincubated with MitoTEMPO for 1 hr followed by compound addition and measured after 16 hrs by MitoSOX Red staining based confocal microscope analysis; assay type: functional, cell-based; procedure, shortened: as §8
[30] = test system: HCT-116; test: Induction of mitochondrial fission in human HCT-116 cells assessed as decrease in DRP1 phosphorylation at S637 at 0.5 to 1 uM by immunoblotting analysis; assay type: functional, cell-based; conditions: dose 0.5-1 µM, time 8-24 hrs, TDE = time-dependent effect; procedure, shortened: as §3
[31] = test system: HCT-116; test: Induction of apoptosis in human HCT-116 cells assessed as increase in JNK1 phosphorylation at 1 uM preincubated with NAC for 1 hr followed by compound addition and measured after 16 hrs by immunoblotting analysis; assay type: functional, cell-based
Procedure, shortened: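 Immunoblot of p-JNK and JNK in HCT116 cells pretreated 1 h with or without 5 mM NAC before compound treatment; β-actin loading control.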

[32] = test system: HCT-116; test: Induction of mitochondrial fission in human HCT-116 cells assessed as increase in DRP1 phosphorylation at S616 at 1 uM preincubated with NAC for 1 hr followed by compound addition and measured after 16 hrs by immunoblotting analysis; assay type: functional, cell-based; procedure, shortened: as §4

Which results are given for CCCC/C(C)=C\[C@H]1C/C=C/C=C/C[C@H](C)/C=C(\C)[C@@H](OC)C/C=C/[C@@H](O)CC(=O)O1?
IC50 [1]: 8.1 µM; IC50 at 16 h [2]: 11.3 µM

For CCCCC[C@H]1C/C=C/C=C/C[C@H](C)/C=C(\C)[C@@H](OC)C/C=C/[C@@H](O)CC(=O)O1, which IC50 [1] is on record?
The IC50 was 8.1 µM.

What about the IC50 at 16 h [2] of the same compound?
Its IC50 at 16 h is 14.3 µM.

For C/C=C/C/C(C)=C\[C@H]1C/C=C/C=C/C[C@H](C)/C=C(\C)[C@@H](OC)CCC[C@@H](O)CC(=O)O1, which Activity [3] is on record?
Its Activity is “inactive”.

What about the Activity [4] of the same compound?
Its Activity is “Dose-Dependent Effect”.

What about the Activity [5] of the same compound?
Its Activity is “inactive”.

What about the Activity [6] of the same compound?
Its Activity is “inactive”.

And the Activity [7]?
The Activity was “inactive”.

And the Activity [8]?
Its Activity is “inactive”.

What about the Activity [9] of the same compound?
The Activity was “Active”.

And the Activity [10]?
Its Activity is “Active”.

And the Activity [11]?
The Activity was “Dose-Dependent Effect”.

What about the Activity [12] of the same compound?
The Activity was “inactive”.

And the Activity [13]?
Its Activity is “Tde”.

What about the Activity [14] of the same compound?
Its Activity is “inactive”.

And the Activity [15]?
Its Activity is “Dose-Dependent Effect”.

What about the Activity [16] of the same compound?
The Activity was “Active”.

And the Activity [17]?
Its Activity is “inactive”.

And the Activity [18]?
Its Activity is “inactive”.

What about the IC50 [1] of the same compound?
The IC50 was 0.1 µM.

And the Activity [19]?
The Activity was “inactive”.

And the Activity [20]?
The Activity was “inactive”.

What about the Activity [21] of the same compound?
The Activity was “inactive”.

And the Activity [22]?
Its Activity is “Active”.

And the Activity [23]?
Its Activity is “Active”.

And the Activity [24]?
The Activity was “Active”.

And the IC50 at 16 h [2]?
Its IC50 at 16 h is 23.7 µM.

What about the Activity [25] of the same compound?
The Activity was “inactive”.

What about the Activity [26] of the same compound?
Its Activity is “inactive”.

And the Activity [27]?
Its Activity is “Active”.

And the Activity [28]?
The Activity was “Dose-Dependent Effect”.

And the Activity [29]?
The Activity was “inactive”.

What about the Activity [30] of the same compound?
The Activity was “Tde”.

What about the Activity [31] of the same compound?
The Activity was “inactive”.

And the Activity [32]?
Its Activity is “inactive”.
